In PMC12166256 (Clinical Pharmacology and Therapeutics, 2025):

Experiment: Food effect study: safety and tolerability
Format: in vivo, human
Summary of the method: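 Healthy males aged 18–55 with BMI 18–30 kg/m² were followed through dosing and a 6–8-day follow-up. Checks: physical examination, clinical laboratory tests, vital signs and 12-lead ECG, with adverse events coded in MedDRA. Events of special interest: ALT ≥2×ULN, QTcF ≥500 ms, Grade ≥2 photosensitivity, symptomatic overdose. Treatment-emergent events were summarised descriptively by organ class, preferred term and dose level for all exposed participants.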

Compound: CN1C(=O)c2cccc(OC(F)F)c2[C@H]2C[C@@H]1c1nc3ccc(-c4cnc(C5(N)CCC5)nc4)cc3n12 [Balinatunfib]
- participants with at least one TEAE (200 mg fasted (five of eight)): 62.5%
- Any event TEAE, events (200 mg fasted, N = 8): 7
- Any event TEAE, participants (200 mg fasted, N = 8): 5 (62.5) n (%)
- Blood and lymphatic system disorders TEAE, events (200 mg fasted, N = 8): 1
- Blood and lymphatic system disorders TEAE, participants (200 mg fasted, N = 8): 1 (12.5) n (%)
- Blood pressure orthostatic decreased TEAE, events (200 mg fasted, N = 8): 1
- Blood pressure orthostatic decreased TEAE, participants (200 mg fasted, N = 8): 1 (12.5) n (%)
- Diarrhea TEAE, events (200 mg fasted, N = 8): 1
- Diarrhea TEAE, participants (200 mg fasted, N = 8): 1 (12.5) n (%)
- Dry skin TEAE, events (200 mg fasted, N = 8): 1
- Dry skin TEAE, participants (200 mg fasted, N = 8): 1 (12.5) n (%)
- Fatigue TEAE, events (200 mg fasted, N = 8): 0
- Fatigue TEAE, participants (200 mg fasted, N = 8): 0 n (%)
- Flatulence TEAE, events (200 mg fasted, N = 8): 1
- Flatulence TEAE, participants (200 mg fasted, N = 8): 1 (12.5) n (%)
- Gastrointestinal disorders TEAE, events (200 mg fasted, N = 8): 2
- Gastrointestinal disorders TEAE, participants (200 mg fasted, N = 8): 2 (25.0) n (%)
- General disorders and administration site conditions TEAE, events (200 mg fasted, N = 8): 0
- General disorders and administration site conditions TEAE, participants (200 mg fasted, N = 8): 0 n (%)
- Headache TEAE, events (200 mg fasted, N = 8): 1
- Headache TEAE, participants (200 mg fasted, N = 8): 1 (12.5) n (%)
- Investigations TEAE, events (200 mg fasted, N = 8): 1
- Investigations TEAE, participants (200 mg fasted, N = 8): 1 (12.5) n (%)
- Loss of consciousness TEAE, events (200 mg fasted, N = 8): 1
- Loss of consciousness TEAE, participants (200 mg fasted, N = 8): 1 (12.5) n (%)
- Muscle tightness TEAE, events (200 mg fasted, N = 8): 0
- Muscle tightness TEAE, participants (200 mg fasted, N = 8): 0 n (%)
- Musculoskeletal and connective tissue disorders TEAE, events (200 mg fasted, N = 8): 0
- Musculoskeletal and connective tissue disorders TEAE, participants (200 mg fasted, N = 8): 0 n (%)
- Nervous system disorders TEAE, events (200 mg fasted, N = 8): 2
- Nervous system disorders TEAE, participants (200 mg fasted, N = 8): 2 (25.0) n (%)
- Neutropenia TEAE, events (200 mg fasted, N = 8): 1
- Neutropenia TEAE, participants (200 mg fasted, N = 8): 1 (12.5) n (%)
- Skin and subcutaneous tissue disorders TEAE, events (200 mg fasted, N = 8): 1
- Skin and subcutaneous tissue disorders TEAE, participants (200 mg fasted, N = 8): 1 (12.5) n (%)
- Tendonitis TEAE, events (200 mg fasted, N = 8): 0
- Tendonitis TEAE, participants (200 mg fasted, N = 8): 0 n (%)
- neutrophil count in the participant with Grade 2 neutropenia (200 mg fasted, Period 1, normal range 1.46–5.85): 1.42e+09 L⁻¹
- participants with at least one TEAE (200 mg fed (four of six)): 66.7%
- Any event TEAE, events (200 mg fed, N = 6): 6
- Any event TEAE, participants (200 mg fed, N = 6): 4 (66.7) n (%)
- Blood and lymphatic system disorders TEAE, events (200 mg fed, N = 6): 0
- Blood and lymphatic system disorders TEAE, participants (200 mg fed, N = 6): 0 n (%)
- Blood pressure orthostatic decreased TEAE, events (200 mg fed, N = 6): 1
- Blood pressure orthostatic decreased TEAE, participants (200 mg fed, N = 6): 1 (16.7) n (%)
- Diarrhea TEAE, events (200 mg fed, N = 6): 1
- Diarrhea TEAE, participants (200 mg fed, N = 6): 1 (16.7) n (%)
- Dry skin TEAE, events (200 mg fed, N = 6): 0
- Dry skin TEAE, participants (200 mg fed, N = 6): 0 n (%)
- Fatigue TEAE, events (200 mg fed, N = 6): 1
- Fatigue TEAE, participants (200 mg fed, N = 6): 1 (16.7) n (%)
- Flatulence TEAE, events (200 mg fed, N = 6): 0
- Flatulence TEAE, participants (200 mg fed, N = 6): 0 n (%)
- Gastrointestinal disorders TEAE, events (200 mg fed, N = 6): 1
- Gastrointestinal disorders TEAE, participants (200 mg fed, N = 6): 1 (16.7) n (%)
- General disorders and administration site conditions TEAE, events (200 mg fed, N = 6): 1
- General disorders and administration site conditions TEAE, participants (200 mg fed, N = 6): 1 (16.7) n (%)
- Headache TEAE, events (200 mg fed, N = 6): 1
- Headache TEAE, participants (200 mg fed, N = 6): 1 (16.7) n (%)
- Investigations TEAE, events (200 mg fed, N = 6): 1
- Investigations TEAE, participants (200 mg fed, N = 6): 1 (16.7) n (%)
- Loss of consciousness TEAE, events (200 mg fed, N = 6): 0
- Loss of consciousness TEAE, participants (200 mg fed, N = 6): 0 n (%)
- Muscle tightness TEAE, events (200 mg fed, N = 6): 1
- Muscle tightness TEAE, participants (200 mg fed, N = 6): 1 (16.7) n (%)
- Musculoskeletal and connective tissue disorders TEAE, events (200 mg fed, N = 6): 2
- Musculoskeletal and connective tissue disorders TEAE, participants (200 mg fed, N = 6): 2 (33.3) n (%)
- Nervous system disorders TEAE, events (200 mg fed, N = 6): 1
- Nervous system disorders TEAE, participants (200 mg fed, N = 6): 1 (16.7) n (%)
- Neutropenia TEAE, events (200 mg fed, N = 6): 0
- Neutropenia TEAE, participants (200 mg fed, N = 6): 0 n (%)
- Skin and subcutaneous tissue disorders TEAE, events (200 mg fed, N = 6): 0
- Skin and subcutaneous tissue disorders TEAE, participants (200 mg fed, N = 6): 0 n (%)
- Tendonitis TEAE, events (200 mg fed, N = 6): 1
- Tendonitis TEAE, participants (200 mg fed, N = 6): 1 (16.7) n (%)
- Grade ≥ 3 TEAE, treatment-emergent SAEs, AESIs (food effect study): No participants
